Mdm2 ligase inh – blocks human Mdm2 ubiquitin ligase activity; Q00987; cell-based MDM2 ubiquitination luciferase reporter, 2 h; 0 = plate control, 100 = twice control, blank-subtracted; signal enhancement, % at 5 µM; 210,000 compounds, 0.11% hits;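 active = signal enhancement of 30% or more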;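 also: luminescence tracks abundance of the self-degrading MDM2-luciferase fusion protein; higher signal means inhibition of MDM2 E3 ligase activity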
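Assay system: stable mammalian line carrying autodegrading MDM2–luciferase fusion reporter; Input: 2000 cells in each well; Compound dosing: single-point 5 µM; Schedule: 2 h compound exposure at 37 °C; Signal: SteadyLite luciferase luminescence after 15 min room-temperature reagent incubation; Evaluation: % luminescence enhancement versus blank-corrected plate control mean; Benchmarks: plate controls and plate blanks.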
Wee1 degr inh – inhibitors of human Wee1 degradation; HeLa Luc-Wee1K328M stability, luciferase luminescence; 100% = proteasome inhibitor MG132 effect; reporter increase, % at 5 µM; 220,000 compounds, 1.2% hits;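 active = activation above the mean of all tested compounds plus 3 SD, set per screening run, cut at about 8.8% in these data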;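 also: cells exposed to compound for 20 h before luminescence read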
Target sequence (P30291 whole entry K328M): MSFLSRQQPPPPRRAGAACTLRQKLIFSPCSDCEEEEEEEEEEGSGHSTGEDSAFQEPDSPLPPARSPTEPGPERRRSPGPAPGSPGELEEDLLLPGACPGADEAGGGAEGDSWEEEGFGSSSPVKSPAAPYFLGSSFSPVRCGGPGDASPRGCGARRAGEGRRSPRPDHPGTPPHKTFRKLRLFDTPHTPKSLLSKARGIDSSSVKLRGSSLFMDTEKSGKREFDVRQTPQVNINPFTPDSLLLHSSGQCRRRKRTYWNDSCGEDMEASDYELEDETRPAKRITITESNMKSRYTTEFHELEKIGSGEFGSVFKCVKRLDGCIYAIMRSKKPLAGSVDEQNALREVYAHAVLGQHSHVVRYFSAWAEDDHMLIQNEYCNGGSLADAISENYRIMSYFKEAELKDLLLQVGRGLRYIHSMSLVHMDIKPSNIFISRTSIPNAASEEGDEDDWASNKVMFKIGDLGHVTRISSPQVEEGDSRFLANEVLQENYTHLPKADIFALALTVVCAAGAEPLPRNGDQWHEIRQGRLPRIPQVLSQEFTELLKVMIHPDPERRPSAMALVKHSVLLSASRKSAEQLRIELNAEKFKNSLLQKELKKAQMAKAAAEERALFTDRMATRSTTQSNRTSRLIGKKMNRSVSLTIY
Hsp70 act – switches on Hsp70 transcription; activation, % at 10 µM; HeLa Hsp70 promoter luciferase reporter, luminescence; scaled: vehicle 0, proteasome-inhibitor control 100%; AID 1203; 200,000 compounds, 0.04% hits;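 active = activation above the mean across all tested compounds plus 3 SD, cutoff set per campaign, cut at about 5.5% in these data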
Pf gametocyte – inhibitors of late stage P. falciparum gametocyte viability | P. falciparum stage V gametocytes, ATP luminescence, 24 h | inhibition, % at 10.9 µM | 150,000 compounds, 0.065% hits;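 active = inhibition above the mean plus 3 SD of compounds within the control limits, set per campaign, cut at about 38% in these data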
Wee1 degr conf – confirmation of human Wee1 degradation inhibitors; shares compounds with Wee1 degr inh; HeLa Luc-Wee1K328M degradation, luminescence; vehicle 0%, proteasome-blocked wells 100%; activation, % at 5 µM; 1,100 compounds, 4% hits; AID 1410; in the data active = activation above about 8.9%
Hits are given with their value. The list is not random: actives were taken first. Their share in the collection is about 1.3%.

`C[C@H](CO)N1C[C@H](C)[C@@H](CN(C)S(=O)(=O)c2cn(C)cn2)Oc2ccc(NC(=O)Cn3cnnn3)cc2C1=O` gave Pf gametocyte inactive.
Cc1cc2cc(CNC(=S)NC3CCCCC3)ccc2[nH]1 was read as Mdm2 ligase inh inactive, Wee1 degr inh 9.9 and Hsp70 act inactive.
For COc1ccccc1N1CCN(C2=Nc3cccc4cccc2c34)CC1 the results were Mdm2 ligase inh inactive, Wee1 degr inh 15.3, Hsp70 act inactive, Pf gametocyte inactive and Wee1 degr conf inactive.
Screening Cc1ccc(S(=O)(=O)n2nnc3ccccc32)c(C)c1C returned Mdm2 ligase inh inactive, Wee1 degr inh inactive, Hsp70 act inactive and Pf gametocyte inactive.
For CCC(=O)N1CCN(c2ccc(NC(=O)c3ccc([N+](=O)[O-])o3)cc2)CC1 the results were Mdm2 ligase inh inactive, Wee1 degr inh inactive, Hsp70 act inactive and Pf gametocyte inactive.
Screening COc1ccc(-c2ccc(SCC(=O)Nc3cccc(C(C)=O)c3)nn2)cc1OC returned Mdm2 ligase inh inactive, Wee1 degr inh 12, Hsp70 act inactive, Pf gametocyte inactive and Wee1 degr conf inactive.
`O=C(Nc1ccc(N2CCCC2)c(Cl)c1)c1ccco1` gave Mdm2 ligase inh inactive, Wee1 degr inh inactive and Hsp70 act inactive.
For CCCn1c(N)c(C(=S)NC(=O)C2CC2)c(=O)n(C)c1=O the results were Mdm2 ligase inh inactive, Wee1 degr inh inactive and Hsp70 act inactive.
For Cc1ccc(F)c(NC(=O)c2ccc(Cn3cc(Cl)cn3)cc2)c1 the results were Mdm2 ligase inh inactive, Wee1 degr inh 11.8, Hsp70 act inactive, Pf gametocyte inactive and Wee1 degr conf inactive.
For O=C(/C=C/c1ccccc1)Nc1ccc(Cl)cn1 the results were Mdm2 ligase inh inactive, Wee1 degr inh 11.4, Hsp70 act inactive and Wee1 degr conf 9.0.
Screening FC(F)(F)c1ccccc1-n1c(CN2CCCCC2)n[nH]c1=S returned Wee1 degr inh inactive and Pf gametocyte inactive.
Cc1cc(/C=N/NC(=O)COc2cccc3cccnc23)c(C)n1-c1ccc(O)cc1 was read as Mdm2 ligase inh inactive, Wee1 degr inh 14.1, Hsp70 act inactive, Pf gametocyte inactive and Wee1 degr conf inactive.
CCOc1cc(/C=C2\C(=O)ON=C2C)ccc1OCc1ccccc1 was read as Mdm2 ligase inh inactive, Wee1 degr inh 17.8, Hsp70 act inactive, Pf gametocyte inactive and Wee1 degr conf inactive.
C=CCn1c(N)c(C(=O)Nc2ccccc2)c2nc3ccccc3nc21 was read as Mdm2 ligase inh inactive, Wee1 degr inh 15, Hsp70 act inactive and Wee1 degr conf inactive.
Cc1cccc(/C=N/NC(=O)NC23CC4CC(CC(C4)C2)C3)n1 was read as Mdm2 ligase inh inactive, Wee1 degr inh inactive and Pf gametocyte inactive.
Screening Cn1c2c(c(=O)c3ccccc31)CCC(C)(C)O2 returned Mdm2 ligase inh inactive, Wee1 degr inh 11.5, Hsp70 act inactive, Pf gametocyte inactive and Wee1 degr conf inactive.
For N#CCNC1CC(=O)N(c2ccccc2)C1=O (centres undefined) the results were Pf gametocyte inactive.
For CC1c2ccsc2CCN1C(=O)NC(=O)c1ccc(Cl)cc1 (centres undefined) the results were Mdm2 ligase inh inactive, Wee1 degr inh 13.6, Pf gametocyte inactive and Wee1 degr conf inactive.
O=C(CS(=O)(=O)c1ccccc1)N1CCc2ccccc21 was read as Mdm2 ligase inh inactive, Wee1 degr inh 12.2, Hsp70 act inactive, Pf gametocyte inactive and Wee1 degr conf inactive.
`N#CCSc1nnc(CNc2ccc(F)cc2)o1` gave Mdm2 ligase inh inactive, Wee1 degr inh inactive and Hsp70 act inactive.
O=C(Nc1ncccn1)c1ccc(Cl)c([N+](=O)[O-])c1 was read as Pf gametocyte inactive.
`On1onc2c3cc(-c4ccccc4)nc3ccc21` gave Mdm2 ligase inh inactive, Wee1 degr inh 39, Hsp70 act inactive and Wee1 degr conf 30.
`COc1cc(/C=N/Nc2ccc(S(N)(=O)=O)cc2[N+](=O)[O-])cc(OC)c1O` gave Mdm2 ligase inh inactive, Wee1 degr inh 10.9, Pf gametocyte inactive and Wee1 degr conf inactive.
`COc1cccc(C(=O)Nc2ccc(F)cc2F)c1` gave Mdm2 ligase inh inactive, Wee1 degr inh inactive and Hsp70 act inactive.
For Cc1cccc(Nc2nc(-c3cccs3)cs2)n1 the results were Mdm2 ligase inh inactive, Wee1 degr inh 18.3 and Hsp70 act inactive.
For CC1CCCCC1NC(=O)COC(=O)c1c2c(nc3ccccc13)/C(=C/c1ccco1)CC2 (centres undefined) the results were Mdm2 ligase inh inactive, Wee1 degr inh 11.3, Hsp70 act inactive, Pf gametocyte inactive and Wee1 degr conf inactive.
CCOc1ccccc1NC(=O)Nc1cccc(C(C)=O)c1 was read as Mdm2 ligase inh inactive, Wee1 degr inh 15, Hsp70 act inactive, Pf gametocyte inactive and Wee1 degr conf inactive.
Screening CC1=NCCN1CCNC(=O)Nc1ccc(C(C)(C)C)cc1 returned Mdm2 ligase inh inactive, Wee1 degr inh 15, Pf gametocyte inactive and Wee1 degr conf inactive.
`COc1ccc(NC(=O)CN2CCC(NC(=O)c3ccc(OC)cc3)CC2)cc1` gave Pf gametocyte inactive.
For CCc1cc(=O)oc2cc3occ(-c4ccc(OC)c(F)c4)c3cc12 the results were Mdm2 ligase inh inactive, Wee1 degr inh inactive, Hsp70 act inactive and Pf gametocyte inactive.
Screening COc1cc(CNCCCCO)ccc1OCc1ccccc1F returned Mdm2 ligase inh inactive, Wee1 degr inh 11.7, Hsp70 act inactive, Pf gametocyte inactive and Wee1 degr conf inactive.
`CC(C)CC(=O)N1CC=CC[C@@H](c2ccc(Cl)cc2)N(Cc2ccc(Cl)cc2)C(=O)[C@@H]1Cc1ccccc1` gave Pf gametocyte inactive.
For O=C(NCc1ccco1)/C(=C\c1ccco1)NC(=O)c1cccs1 the results were Mdm2 ligase inh inactive, Wee1 degr inh 30, Hsp70 act inactive, Pf gametocyte inactive and Wee1 degr conf inactive.
CCOC(=O)c1ccccc1NC(=O)CN(c1ccc(OCC)cc1)S(C)(=O)=O was read as Mdm2 ligase inh inactive, Wee1 degr inh 12, Hsp70 act inactive and Wee1 degr conf inactive.
Screening CC(=O)Nc1nc(C)c(CCC2OCCO2)c(=O)[nH]1 returned Mdm2 ligase inh inactive, Wee1 degr inh 11 and Wee1 degr conf inactive.
Cc1ccc(C2OC3=C(C(=O)CC(C)(C)C3)C(N)=C2C#N)o1 (centres undefined) was read as Mdm2 ligase inh inactive, Wee1 degr inh 15.2, Hsp70 act inactive, Pf gametocyte inactive and Wee1 degr conf inactive.
O=C(O)CCCn1cc(NC(=O)c2cccc(F)c2)cn1 was read as Mdm2 ligase inh inactive, Wee1 degr inh 13, Hsp70 act inactive, Pf gametocyte inactive and Wee1 degr conf inactive.
`CCOC(=O)CNC(=S)N(Cc1ccc(C)cc1)Cc1ccc(C)o1` gave Mdm2 ligase inh inactive, Wee1 degr inh inactive, Hsp70 act inactive and Pf gametocyte inactive.
For COc1ccc(Cl)c2c1[nH]c1nc(SCc3ccccn3)nnc12 the results were Mdm2 ligase inh inactive, Wee1 degr inh inactive, Hsp70 act inactive and Pf gametocyte inactive.
CC(C)(C)c1ccc(C(=O)N2CCCC2)s1 was read as Mdm2 ligase inh inactive, Wee1 degr inh inactive and Pf gametocyte inactive.
For CC(C)CN(CC(C)C)C(=O)Nc1ccccc1F the results were Mdm2 ligase inh inactive, Wee1 degr inh inactive and Hsp70 act inactive.

Screening data (PubChem)
